Assay results as given in ChEMBL document CHEMBL2150901, “Synthesis and biological activity of tricyclic cycloalkylimidazo-, pyrimido- and diazepinopurinediones” (Eur J Med Chem, 2011).
Activity calls are given as the source filed them. No cut-off for these calls is given here.

How the values were obtained:
Rattus norvegicus [1] = assay: Neurotoxicity in Sprague-Dawley albino rat assessed as minimal motor impairment at 30 mg/kg, po after 0.25 hrs by rotorod test; type: toxicity, organism-based; design: dose 30 mg/kg, route oral; conditions: in vivo
How it was run: (§1)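 Male Sprague-Dawley albino rats (100–150 g), groups of 4. Oral suspension in 0.5% methylcellulose/water. Protection assessed by maximal electroshock or subcutaneous pentylenetetrazole; motor impairment by rotorod. Time points 0.25–4 h. Value is protected (or toxic)/tested animals.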

Rattus norvegicus [2] = assay: Anticonvulsant activity in Sprague-Dawley albino rat assessed as protection against maximal electroshock-induced seizures at 30 mg/kg, po after 4 hrs; type: functional, organism-based; design: dose 30 mg/kg; how it was run: as §1
Mus musculus [3] = assay: Anticonvulsant activity in F1 albino mouse assessed as protection against maximal electroshock-induced seizures at 300 mg/kg, ip after 1 hr; type: functional, organism-based; design: dose 300 mg/kg
How it was run: (§2)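 Male albino F-1 mice (18–25 g), groups of 1–5 (rotorod 2–8). Compound given ip as a suspension in 0.5% methylcellulose at 30, 100 and 300 mg/kg. Seizures by maximal electroshock or subcutaneous pentylenetetrazole; neurotoxicity by rotorod. Read at 0.5 and 4 h, with some at 0.25, 1 and 2 h. Value is the minimum active dose, with protected (or toxic)/tested animals.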

Rattus norvegicus [4] = assay: Anticonvulsant activity in Sprague-Dawley albino rat assessed as protection against maximal electroshock-induced seizures at 30 mg/kg, po after 0.5 hrs; type: functional, organism-based; design: dose 30 mg/kg; how it was run: as §1
Mus musculus [5] = assay: Anticonvulsant activity in F1 albino mouse assessed as protection against subcutaneous pentylenetetrazole-induced seizures at 300 mg/kg, ip after 0.25 hrs; type: functional, organism-based; design: dose 300 mg/kg; how it was run: as §2
Rattus norvegicus [6] = assay: Anticonvulsant activity in Sprague-Dawley albino rat assessed as protection against maximal electroshock-induced seizures at 30 mg/kg, po after 2 hrs; type: functional, organism-based; design: dose 30 mg/kg; how it was run: as §1
Adenosine receptor A2a [7] = molecular target: T1, Adenosine receptor A2a (Rattus norvegicus, UniProt P30543); assay: Displacement of [3H]MSX-2 from adenosine A2A receptor in rat brain striatal membrane; type: cell membranes
T1 sequence (P30543 whole entry): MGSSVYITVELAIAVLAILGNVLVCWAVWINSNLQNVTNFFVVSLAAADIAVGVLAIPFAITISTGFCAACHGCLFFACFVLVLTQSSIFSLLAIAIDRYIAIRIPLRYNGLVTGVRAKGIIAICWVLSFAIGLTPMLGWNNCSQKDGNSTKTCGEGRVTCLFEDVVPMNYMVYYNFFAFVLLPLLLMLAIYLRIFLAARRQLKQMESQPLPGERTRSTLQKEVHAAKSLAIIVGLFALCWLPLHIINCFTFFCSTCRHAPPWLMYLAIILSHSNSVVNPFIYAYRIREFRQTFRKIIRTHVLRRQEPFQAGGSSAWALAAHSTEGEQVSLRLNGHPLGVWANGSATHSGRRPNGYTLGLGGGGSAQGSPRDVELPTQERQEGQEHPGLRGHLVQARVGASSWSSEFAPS

Mus musculus [8] = assay: Anticonvulsant activity in F1 albino mouse assessed as protection against subcutaneous pentylenetetrazole-induced seizures at 300 mg/kg, ip after 1 hr; type: functional, organism-based; design: dose 300 mg/kg; how it was run: as §2
Mus musculus [9] = assay: Neurotoxicity in F1 albino mouse assessed as minimal motor impairment at 300 mg/kg, ip after 0.5 hrs by rotorod test; type: toxicity, organism-based; design: dose 300 mg/kg, route intraperitoneal; conditions: in vivo; how it was run: as §2
Mus musculus [10] = assay: Anticonvulsant activity in F1 albino mouse assessed as protection against subcutaneous pentylenetetrazole-induced seizures at 300 mg/kg, ip after 4 hrs; type: functional, organism-based; design: dose 300 mg/kg; how it was run: as §2
Mus musculus [11] = assay: Neurotoxicity in F1 albino mouse assessed as minimal motor impairment at 300 mg/kg, ip after 4 hrs by rotorod test; type: toxicity, organism-based; design: dose 300 mg/kg, route intraperitoneal; conditions: in vivo; how it was run: as §2
Rattus norvegicus [12] = assay: Anticonvulsant activity in Sprague-Dawley albino rat assessed as protection against subcutaneous pentylenetetrazole-induced seizures at 50 mg/kg, po after 0.25 hrs; type: functional, organism-based; design: dose 50 mg/kg; how it was run: as §1
Rattus norvegicus [13] = assay: Anticonvulsant activity in Sprague-Dawley albino rat assessed as protection against subcutaneous pentylenetetrazole-induced seizures at 50 mg/kg, po after 4 hrs; type: functional, organism-based; design: dose 50 mg/kg; how it was run: as §1
Rattus norvegicus [14] = assay: Neurotoxicity in Sprague-Dawley albino rat assessed as minimal motor impairment at 30 mg/kg, po after 1 hr by rotorod test; type: toxicity, organism-based; design: dose 30 mg/kg, route oral; conditions: in vivo; how it was run: as §1
Rattus norvegicus [15] = assay: Neurotoxicity in Sprague-Dawley albino rat assessed as minimal motor impairment at 30 mg/kg, po after 0.5 hrs by rotorod test; type: toxicity, organism-based; design: dose 30 mg/kg, route oral; conditions: in vivo; how it was run: as §1
Rattus norvegicus [16] = assay: Anticonvulsant activity in Sprague-Dawley albino rat assessed as protection against subcutaneous pentylenetetrazole-induced seizures at 50 mg/kg, po after 0.5 hrs; type: functional, organism-based; design: dose 50 mg/kg; how it was run: as §1
Mus musculus [17] = assay: Anticonvulsant activity in F1 albino mouse assessed as protection against maximal electroshock-induced seizures at 300 mg/kg, ip after 0.25 hrs; type: functional, organism-based; design: dose 300 mg/kg; how it was run: as §2
Rattus norvegicus [18] = species: Rattus norvegicus; assay: Selectivity ratio of Ki for adenosine A1 receptor in rat brain cortical membrane to Ki for adenosine A2A receptor in rat brain striatal membrane; type: cell membranes
How it was run: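 Ki ratios from radioligand competition binding. Rat A1 used brain cortical membranes and rat A2A used brain striatal membranes. Human A1 and A2A used membranes of CHO cells expressing the receptors. A1 radioligand [³H]CCPA; A2A radioligand [³H]MSX-2. Potent compounds were tested at 6–7 concentrations spanning 3 orders of magnitude.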

Rattus norvegicus [19] = assay: Anticonvulsant activity in Sprague-Dawley albino rat assessed as protection against subcutaneous pentylenetetrazole-induced seizures at 50 mg/kg, po after 2 hrs; type: functional, organism-based; design: dose 50 mg/kg; how it was run: as §1
Mus musculus [20] = assay: Anticonvulsant activity in F1 albino mouse assessed as protection against subcutaneous pentylenetetrazole-induced seizures at 100 mg/kg, ip after 0.5 hrs; type: functional, organism-based; design: dose 100 mg/kg; how it was run: as §2
Rattus norvegicus [21] = assay: Anticonvulsant activity in Sprague-Dawley albino rat assessed as protection against maximal electroshock-induced seizures at 30 mg/kg, po after 1 hr; type: functional, organism-based; design: dose 30 mg/kg; how it was run: as §1
Rattus norvegicus [22] = assay: Anticonvulsant activity in Sprague-Dawley albino rat assessed as protection against subcutaneous pentylenetetrazole-induced seizures at 50 mg/kg, po after 1 hr; type: functional, organism-based; design: dose 50 mg/kg; how it was run: as §1
Mus musculus [23] = assay: Anticonvulsant activity in F1 albino mouse assessed as protection against maximal electroshock-induced seizures at 300 mg/kg, ip after 4 hrs; type: functional, organism-based; design: dose 300 mg/kg; how it was run: as §2
Mus musculus [24] = assay: Anticonvulsant activity in F1 albino mouse assessed as protection against maximal electroshock-induced seizures at 100 mg/kg, ip after 0.5 hrs; type: functional, organism-based; design: dose 100 mg/kg; how it was run: as §2
Adenosine receptor A1 [25] = molecular target: T2, Adenosine receptor A1 (Rattus norvegicus, UniProt P25099); assay: Displacement of [3H]CCPA from adenosine A1 receptor in rat brain cortical membrane; type: cell membranes
T2 sequence (P25099 whole entry): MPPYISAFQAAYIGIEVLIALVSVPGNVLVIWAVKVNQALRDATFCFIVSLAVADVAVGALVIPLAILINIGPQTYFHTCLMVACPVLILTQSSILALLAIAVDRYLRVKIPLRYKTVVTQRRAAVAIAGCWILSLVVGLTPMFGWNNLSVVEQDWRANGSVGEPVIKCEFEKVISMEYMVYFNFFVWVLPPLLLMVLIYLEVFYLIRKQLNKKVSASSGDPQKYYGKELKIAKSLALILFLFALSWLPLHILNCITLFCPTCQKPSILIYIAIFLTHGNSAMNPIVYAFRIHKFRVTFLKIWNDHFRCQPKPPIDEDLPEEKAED

Rattus norvegicus [26] = assay: Neurotoxicity in Sprague-Dawley albino rat assessed as minimal motor impairment at 30 mg/kg, po after 4 hrs by rotorod test; type: toxicity, organism-based; design: dose 30 mg/kg, route oral; conditions: in vivo
How it was run: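 Male Sprague-Dawley albino rats (100–150 g), groups of 4, dosed orally with a suspension in 0.5% methylcellulose/water. Neurotoxicity was scored as minimal motor impairment on the rotorod at 0.25, 0.5, 1 and 4 h. Results are reported as animals showing toxicity per animals tested.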

Mus musculus [27] = assay: Neurotoxicity in F1 albino mouse assessed as minimal motor impairment at 300 mg/kg, ip after 1 hr by rotorod test; type: toxicity, organism-based; design: dose 300 mg/kg, route intraperitoneal; conditions: in vivo; how it was run: as §2
Mus musculus [28] = assay: Neurotoxicity in F1 albino mouse assessed as minimal motor impairment at 300 mg/kg, ip after 0.25 hrs by rotorod test; type: toxicity, organism-based; design: dose 300 mg/kg, route intraperitoneal; conditions: in vivo; how it was run: as §2
Mus musculus [29] = assay: Anticonvulsant activity in F1 albino mouse assessed as protection against maximal electroshock-induced seizures at 300 mg/kg, ip after 0.5 hrs; type: functional, organism-based; design: dose 300 mg/kg; how it was run: as §2
Mus musculus [30] = assay: Toxicity in F1 albino mouse assessed as mortality following clonic seizures at 300 mg/kg, ip after 0.5 hrs; type: organism-based; design: dose 300 mg/kg, route intraperitoneal; conditions: in vivo
How it was run: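 Male albino F-1 mice (18–25 g) were dosed i.p. with a suspension in 0.5% methylcellulose in water at 30, 100 and 300 mg/kg. Screening used MES, subcutaneous pentylenetetrazole (ScMet) and rotorod tests, with 1–5 mice per seizure test.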

Adenosine receptor A2a [31] = molecular target: T1, Adenosine receptor A2a; assay: Displacement of [125I]ZM241385 from adenosine A2A receptor in rat brain striatum membrane; type: cell membranes
Adenosine receptor A2b = molecular target: T3, Adenosine receptor A2b (Homo sapiens, UniProt P29275); assay: Displacement of [3H]MRS-1754 from human recombinant adenosine A2B receptor expressed in HEK293 cells; type: cell-based
T3 sequence (P29275 whole entry): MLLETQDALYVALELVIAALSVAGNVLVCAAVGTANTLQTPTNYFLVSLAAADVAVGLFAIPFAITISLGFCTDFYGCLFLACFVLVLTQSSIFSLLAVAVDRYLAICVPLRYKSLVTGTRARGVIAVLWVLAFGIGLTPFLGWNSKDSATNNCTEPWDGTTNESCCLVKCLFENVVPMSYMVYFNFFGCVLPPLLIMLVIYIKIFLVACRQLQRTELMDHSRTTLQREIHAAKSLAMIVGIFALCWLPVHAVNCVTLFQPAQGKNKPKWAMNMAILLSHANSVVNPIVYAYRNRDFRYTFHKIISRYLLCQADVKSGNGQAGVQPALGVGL

Adenosine receptor A3 = molecular target: T4, Adenosine receptor A3 (Homo sapiens, UniProt P0DMS8); assay: Displacement of [125I]AB-MECA from human adenosine A3 receptor expressed in HEK293 cells; type: cell-based
T4 sequence (P0DMS8 whole entry): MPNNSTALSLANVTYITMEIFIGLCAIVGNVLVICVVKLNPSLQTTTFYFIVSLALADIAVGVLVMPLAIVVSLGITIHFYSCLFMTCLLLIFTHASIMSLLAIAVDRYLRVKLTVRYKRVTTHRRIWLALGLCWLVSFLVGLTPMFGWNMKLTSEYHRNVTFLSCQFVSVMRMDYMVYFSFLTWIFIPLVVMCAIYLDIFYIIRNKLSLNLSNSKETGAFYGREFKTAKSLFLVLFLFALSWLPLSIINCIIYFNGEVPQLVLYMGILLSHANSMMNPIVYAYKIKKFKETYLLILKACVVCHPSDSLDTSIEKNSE

Adenosine receptor A1 [32] = molecular target: T2, Adenosine receptor A1; assay: Displacement of [3H]CPX from adenosine A1 receptor in rat brain cortical membrane; type: cell membranes

SMILES	Activity (Mus musculus [3])	Activity (Mus musculus [5])	Ki (Adenosine receptor A2a [7])	Activity (Mus musculus [8])	Activity (Mus musculus [9])	Activity (Mus musculus [10])	Activity (Mus musculus [11])	Activity (Mus musculus [17])	Ratio Ki (Rattus norvegicus [18])	Activity (Mus musculus [23])	Ki (Adenosine receptor A1 [25])	Activity (Mus musculus [27])	Activity (Mus musculus [28])	also measured
C[C@@H](C1CCCCC1)N1CCCn2c1nc1c2c(=O)n(C)c(=O)n1C	inactive	inactive	0.887 µM	inactive	Non-toxic	inactive	Non-toxic	inactive	13	inactive	11.9 µM	Non-toxic	Non-toxic	Activity (Rattus norvegicus [1]): Non-toxic; Activity (Rattus norvegicus [2]): inactive; Activity (Rattus norvegicus [4]): inactive; Activity (Rattus norvegicus [6]): inactive; Activity (Rattus norvegicus [12]): inactive; Activity (Rattus norvegicus [13]): inactive; Activity (Rattus norvegicus [14]): Non-toxic; Activity (Rattus norvegicus [15]): Non-toxic; Activity (Rattus norvegicus [16]): inactive; Activity (Rattus norvegicus [19]): inactive; Activity (Mus musculus [20]): inactive; Activity (Rattus norvegicus [21]): Active; Activity (Rattus norvegicus [22]): inactive; Activity (Mus musculus [24]): Active; Activity (Rattus norvegicus [26]): Non-toxic
Cn1c(=O)c2c(nc3n2CCCN3C2CCCC2)n(C)c1=O	inactive	inactive	1 µM	Active	Non-toxic	inactive	Non-toxic	inactive	5	inactive	5.31 µM	Non-toxic	Non-toxic	Activity (Mus musculus [29]): inactive; Activity (Mus musculus [30]): Toxic
CCCn1c(=O)c2[nH]c(C3C4CC5OC(=O)C3C5C4)nc2n(CCC)c1=O (configuration not stated)	–	–	–	–	–	–	–	–	–	–	–	–	–	Ki (Adenosine receptor A2a [31]): 0.269 µM; Ki (Adenosine receptor A2b): 1.54 µM; Ki (Adenosine receptor A3): > 10 µM; Ki (Adenosine receptor A1 [32]): 0.0003 µM
